# An excerpt weighted towards active compounds, which were near 3.1% of everything screened.
# OX1R antag-1: antagonists of human orexin 1 receptor (OX1R); inhibition, % at 6.6 µM; 330,000 compounds, 1.8% hits; OX1R-expressing cells, FRET antagonist read-out; Orexin/Hypocretin receptor type 1 (Homo sapiens), O43613; in the data active means inhibition mostly above about 38%, no sharp cut-off; inactive means mostly below about 40%;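 further: 0% = agonist challenge alone and 100% = reference antagonist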
# CHO parental Ca: ATP-evoked calcium signal inhibitors, parental CHO, primary screen, counter-screen for OX1R antagonist project, cell-based, fluorescence, Fluo-8 calcium dye; parental CHO-K1, ATP-induced calcium, Fluo-8 fluorescence; 330,000 compounds, 0.63% hits; inhibition, % at 5.6 µM;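 active means inhibition above that plate's mean sample inhibition plus 3 SD, cut at about 26% in these data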;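 further: 0% = ATP-challenged DMSO wells and 100% = DMSO wells without ATP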
#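 Material: Parental CHO cells | Reagent: ATP | Compound dosing: Single nominal dose of 5.6 µM per compound | Detection: Intracellular calcium via Fluo-8 no-wash fluorescent dye | Read-out: % inhibition of ATP-induced calcium mobilization | Benchmarks: Low control ATP plus DMSO, high control DMSO only | Replicates: Singlicate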
# OX1R antag-2: OX1R (HCRTR1) antagonists, primary screen, fluorescence, CHO/OX1R cells, Fluo-8 calcium, orexin A; Fluo-8 calcium fluorescence; inhibition, % at 5 µM; 330,000 compounds, 0.43% hits; AID 434989, 2010;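 active means inhibition above its plate's threshold, mean inhibition of all tested compounds on the plate plus 3 SD, cut at about 37% in these data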;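 further: 0% = orexin A challenge wells and 100% = SB-334867-A antagonist wells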
# GPR7 antag: GPR7 receptor antagonists, primary screen, cell-based, fluorescence, single concentration; Neuropeptides B/W receptor type 1 (Homo sapiens), P48145; GPR7-expressing cells, fluorescence antagonist assay; inhibition, % at 4.4 µM; 290,000 compounds, 1.1% hits; AID 1861, 2009; in the data active means inhibition above about 16%, passing the limit was not always enough;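 further: cells stimulated with the agonist NPW; 0% = agonist with vehicle and 100% = vehicle without agonist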
# Target sequence (P48145 whole entry, looked up): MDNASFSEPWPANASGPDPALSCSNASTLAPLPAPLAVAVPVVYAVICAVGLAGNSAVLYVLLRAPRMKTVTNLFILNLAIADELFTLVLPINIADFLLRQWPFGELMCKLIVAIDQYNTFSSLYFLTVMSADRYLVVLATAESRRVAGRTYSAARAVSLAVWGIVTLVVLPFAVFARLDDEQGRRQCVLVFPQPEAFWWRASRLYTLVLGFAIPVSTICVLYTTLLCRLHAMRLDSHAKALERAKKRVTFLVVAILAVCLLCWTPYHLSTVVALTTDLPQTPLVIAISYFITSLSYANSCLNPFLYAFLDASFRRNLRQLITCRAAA
# GalR3 antag: GalR3 antagonists in HEK293 cells, primary screen, cell-based, fluorescence readout | Galanin receptor type 3 (Homo sapiens), O60755 | HEK293 GalR3-CNG cAMP membrane potential fluorescence; galR3 body fused to GalR1 C-terminus | inhibition, % at 3 µM | 360,000 compounds, 0.44% hits;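 active means inhibition above the screen-wide average plus 3 SD, cut at about 13% in these data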;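 further: forskolin and galanin both at EC90 stimulate the cells; cAMP rise reported by CNG channel membrane potential dye signal; 0% = forskolin plus galanin with DMSO and 100% = forskolin alone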
# Numbers without * were called inactive; . = no result given.
SMILES,OX1R antag-1,CHO parental Ca,OX1R antag-2,GPR7 antag,GalR3 antag
O=C1N2CCSC2=NC1(Nc1nccs1)C(F)(F)F (stereo not given),48*,-3,29,-8,-7
CC1CN(C(=O)COC(=O)c2cc(Cl)ccc2Cl)CC(C)O1 (stereo not given),2,-12,-16,6,-8
CC(C)c1ccc(NC(=O)C(c2ccc3c(c2)OCO3)N2CCC3(CC2)OCCO3)cc1 (stereo not given),30,-22,-5,0,-4
CCOC(=O)C1=C(COC(=O)c2ccc([N+](=O)[O-])o2)NC(=O)NC1C (stereo not given),30*,-5,-16,.,-4
Brc1ccc(-n2cc(-c3ccccc3)c3c(NN4CCOCC4)ncnc32)cc1,36,-7,-19,-9,-4
O=C(CN(C(=O)CNC(=O)c1cccs1)c1ccc(F)cc1)NC1CCCCC1,24,-9,-16,2,-7
N#CC(C#N)=C1C=CC=CN1/C(=C\c1ccco1)C(=O)c1ccc(Br)cc1,61*,49*,24,8,7
CC(C)(C)NC(=O)c1ccc2nsnc2c1,67*,-5,6,-6,-3
CC1(C(=O)N/N=C/c2ccc([N+](=O)[O-])o2)CC1(Br)Br (stereo not given),73*,5,6,-10,-2
COc1ccccc1OC(=O)Nc1ccc(Cl)cc1,10,31*,-3,-5,-9
O=C(Nc1ccc2ncccc2c1)Nc1ccc2ncccc2c1,76*,-14,-4,5,-6
Cc1ccc2c(c1)=C(c1sc(N(C)c3ccc(O)cc3)nc1O)C(=O)N=2,26,1,-6,-30,-10
Cc1cccc(C)c1NC(=O)CN(c1ccccn1)S(=O)(=O)c1ccccc1,16,25*,-15,-9,-1
O=C1C(C=Nc2ccccc2O)=C(O)c2ccccc21,59*,-17,6,15,-9
COC(=O)C(Cc1c[nH]c2ccccc12)NC(=O)c1cccs1 (stereo not given),7,-4,-16,-12,-4
COc1cc(-c2nc3cnccn3c2Nc2ccc(C(C)C)cc2)ccc1O,-3,37*,-8,-9,-7
CCOc1ccc(CC(=O)Nc2sc(Cc3ccccc3)c(C)c2C(N)=O)cc1OCC,57*,-5,-4,-17,-1
CCCn1c(SCC(=O)N2N=C3/C(=C/c4ccc(OC)cc4)CCCC3C2c2ccc(OC)cc2)n[nH]c1=O (stereo not given),-14,13,11,20*,2
COc1ccccc1C1(CCNC(C)c2cccs2)CCOC(C(C)C)C1 (stereo not given),5,-9,-25,20*,-4
CC(=O)Nc1ccc(Sc2ncccc2C(=O)Nc2cc(Cl)cc(Cl)c2)cn1,20,-9,-19,-4,-2
O=C(Nc1nccs1)C1CCCN(S(=O)(=O)c2cccc3cccnc23)C1 (stereo not given),43*,-7,-23,-16,1
CC1(C)OC2C(O1)[C@@H](CO)O[C@H]2n1cnc2c(N)ncnc21 (stereo not given in full),15,-24,-12,-14,0
Cc1ccc(S(=O)(=O)N2CCN(CC(=O)N3CCOCC3)CC2)cc1,16,-8,-6,-2,3
CCCN[C@H]1CCc2nc(N)sc2C1,21,-3,-1,.,-3
CCn1c(Cc2ccccc2)nnc1SCC(=O)Nc1nc2ccccc2s1,28,-21,-19,1,1
SMILES,OX1R antag-1,CHO parental Ca,OX1R antag-2,GPR7 antag,GalR3 antag
O=C(Nc1nnc(C(F)(F)F)s1)c1ccc(Br)s1,49*,26*,7,5,-4
CC(C)N(Cc1nc(-c2ccc(Cl)cc2)no1)C(=O)C(c1ccccc1)c1ccccc1,16,4,-34,-7,-5
O=C(NCC(c1ccco1)N1CCCCC1)c1cccnc1 (stereo not given),1,-12,-16,.,-2
O=C(COC(=O)CCNS(=O)(=O)c1ccc(Cl)cc1)Nc1ccccc1OC(F)F,.,.,.,.,0
CCc1nnc(NC(=O)c2cc3ccccc3oc2=O)s1,77*,-5,-13,15,-3
CC(=O)Nc1ccc(S(=O)(=O)NC2=C(N3CCN(C)CC3)C(=O)c3ccccc3C2=O)cc1,68*,-8,-7,-3,-1
O=C(Nc1cc(Cl)ccc1O)c1snnc1-c1ccccc1,46*,30,45,-5,-6
N#Cc1ccc(-c2ccc(OCC(=O)Nc3cccnc3)cc2)cc1,.,.,.,10,8
FC(F)Oc1ccc(NC(=S)NCc2ccccc2)cc1,10,3,-10,-7,-3
O=C1NC(=O)C(=Cc2ccccc2[N+](=O)[O-])S1,.,.,.,.,-5
CCN(CC)c1ccc(NC(=O)/C=C/c2cc(Br)ccc2OC)cc1,50*,-10,-19,2,0
CN(C)c1ccc(/C=C/c2cccc[n+]2[O-])cc1,28,3,0,-8,-1
COc1cc(/C=C/c2[nH]c(=O)[nH]c(=O)c2[N+](=O)[O-])cc([N+](=O)[O-])c1O,63*,-12,-12,0,-12
Clc1ccc2nc3c4ccccc4cnn3c2c1,69*,-24,3,-5,-7
c1cnc2ncc3sccc3c2c1,8,46*,-3,0,-2
Cc1ccc(S(=O)(=O)Nc2cc(C(C(=O)OC(C)C)C(=O)C(F)(F)F)c(O)c3ccccc23)c(C)c1 (stereo not given),114*,31*,51*,-11,-4
COc1cccc(NC(=O)C(=O)NCCc2ccc(F)cc2)c1,13,-19,-25,3,-7
CCN(c1ccccc1)S(=O)(=O)c1cc(C(=O)O)ccc1C,9,-10,-14,-9,-3
O=C(c1ccc2nc[nH]c2c1)N1CCN(S(=O)(=O)c2cccc(F)c2)CC1,1,-2,2,.,-2
O=C(CNS(=O)(=O)Cc1ccccc1)NNc1ccccc1,.,.,.,.,-6
O=C(Nc1ccccc1Cl)C1CCCN(S(=O)(=O)c2cccc3cccnc23)C1 (stereo not given),42,-25,-26,-9,-7
